According to PMC5102769 (Neurobiology of disease, 2016):
Where two headings read alike, the source gives them in different places.

Molecular target: T1, ENT1 (Mus musculus, UniProt Q9JIM1)
T1 sequence (Q9JIM1 1-460): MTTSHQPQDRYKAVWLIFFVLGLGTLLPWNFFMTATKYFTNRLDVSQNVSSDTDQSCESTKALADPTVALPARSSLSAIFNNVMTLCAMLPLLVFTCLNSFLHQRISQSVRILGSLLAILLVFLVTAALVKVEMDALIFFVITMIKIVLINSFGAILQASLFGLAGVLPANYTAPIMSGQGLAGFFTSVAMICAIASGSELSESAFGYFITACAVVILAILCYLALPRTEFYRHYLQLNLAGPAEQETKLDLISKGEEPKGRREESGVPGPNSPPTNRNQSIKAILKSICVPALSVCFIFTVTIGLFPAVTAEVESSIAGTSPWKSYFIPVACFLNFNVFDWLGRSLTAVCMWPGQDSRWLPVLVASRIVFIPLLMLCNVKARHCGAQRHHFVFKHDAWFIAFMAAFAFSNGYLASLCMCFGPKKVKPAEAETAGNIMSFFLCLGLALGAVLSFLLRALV
Format: binding
Details: striatum; for Kd: read-out: KD (affinity)
In short: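 Striata from 12-month-old heterozygous zQ175 and WT littermate mice were homogenized in 50 mM Tris-HCl pH 7.4 with protease inhibitors, then membranes were pelleted at 100,000 g (45 min, 4°C) and washed twice. Membranes (0.2 mg protein/ml) were incubated with increasing [3H]NBTI in 50 mM Tris-HCl pH 7.4 with 2 I.U./ml adenosine deaminase. Unlabeled NBTI defined non-specific binding. Bound ligand was separated by rapid filtration and counted by scintillation. n = 8–10/group, means ± S.E.M.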

- Bmax (number of binding sites) (WT littermates of zQ175 mice): 0.27 ± 0.03 pmol/mg of protein
- Kd (WT littermates of zQ175 mice): 0.11 ± 0.01 nM
- Kd (zQ175 mice (HET, 12-month old)): 0.11 ± 0.03 nM
- Bmax (number of binding sites) (zQ175 mice (HET, 12-month old)): 0.35 ± 0.02 pmol/mg protein
SMILES: O=[N+]([O-])c1ccc(CSc2ncnc3c2ncn3[C@@H]2O[C@H](CO)[C@@H](O)[C@H]2O)cc1 [[^3H]NBTI, [^3H]-S-(4-Nitrobenzyl)-6-thioinosine]
